This is a sample that favours compounds with a hit; in the whole collection about 4.1% have one here.
KCNQ1 pot – potentiators or activators of KCNQ1 channel, primary screen, cell-based, thallium flux, high-throughput | actives 0.35% (n = 310,000) | B-score at 10 µM | AID 2648, 2010 | Potassium voltage-gated channel subfamily KQT member 1 (Homo sapiens), P51787 | CHO-K1 KCNQ1, thallium flux FluxOR fluorescence; hits give high values;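 active = fluorescence ratio B-score, a plate-corrected score, at least three library SD, with initial intensity B-score within 5 SD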
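Schedule – 37 °C overnight plating, 90-min dark dye load, 20-min compound pretreatment · System – stable KCNQ1 CHO-K1 line · Probe or stimulus – thallium- and potassium-containing depolarizing buffer · Measured by – kinetic FluxOR fluorescence, 10 s baseline plus 110 s post-stimulus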
hERG protect – hERG rescue from dofetilide block, primary screen, cell-based, CHO-hERG, FluxOR thallium flux, dofetilide IC70 | Voltage-gated inwardly rectifying potassium channel KCNH2 (Homo sapiens), Q12809 | dofetilide IC70 present | activation (rescue from dofetilide block), less the hit threshold, % at 10 µM | actives 0.51% (n = 310,000) | AID 1511, 2009;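 active = activation above the mean of controls blocked by dofetilide plus 5 SD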;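 also: thallium influx through hERG after potassium depolarization seen as dye fluorescence rise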
Cl transport mod – KCC2 cotransporter modulators, thallium flux, primary screen, cell-based, HEK293 KCC2, FluoZin-2 fluorescence, MLSMR | KCC2 cells, thallium flux FluoZin-2 fluorescence | actives 2.2% (n = 190,000) | Solute carrier family 12 member 5 (Homo sapiens), Q9H2X9 | B-score of Tl+ flux slope (higher = more flux/activation; lower = inhibition) at 10 µM;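 active = thallium flux slope and its plate-corrected score both differing from the plate sample mean at a set confidence after two filtering rounds, in either direction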;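 also: slope of fluorescence scaled to starting intensity during 10 to 20 s after thallium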
KCNQ1 inh – inhibitors of human KCNQ1 channel, primary screen, cell-based, thallium flux, high-throughput. Potassium voltage-gated channel subfamily KQT member 1 (Homo sapiens), P51787. CHO-K1 KCNQ1, FluxOR thallium flux fluorescence; hits give high values. B-score at 10 µM. actives 1.3% (n = 310,000). AID 2642, 2010;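 active = compounds whose thallium flux B-score, printed positive for inhibition, exceeds three library SD while starting fluorescence stays within three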;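 also: channel opened by potassium depolarization with thallium stimulus after 20 min compound exposure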
KCNK9 block – KCNK9 potassium channel inhibitors, primary screen, HEK293 cells, thallium flux | actives 1.2% (n = 310,000) | FluxOR thallium flux fluorescence; hits give low values | B-score at 10 µM | Potassium channel subfamily K member 9 (Homo sapiens), Q9NPC2;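 active = ratio B-score over 3 SD below the library mean, with starting fluorescence within 5 SD of its mean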;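 also: negative B-score means less thallium flux so channel inhibition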
Target sequence (Q9NPC2 whole entry, looked up): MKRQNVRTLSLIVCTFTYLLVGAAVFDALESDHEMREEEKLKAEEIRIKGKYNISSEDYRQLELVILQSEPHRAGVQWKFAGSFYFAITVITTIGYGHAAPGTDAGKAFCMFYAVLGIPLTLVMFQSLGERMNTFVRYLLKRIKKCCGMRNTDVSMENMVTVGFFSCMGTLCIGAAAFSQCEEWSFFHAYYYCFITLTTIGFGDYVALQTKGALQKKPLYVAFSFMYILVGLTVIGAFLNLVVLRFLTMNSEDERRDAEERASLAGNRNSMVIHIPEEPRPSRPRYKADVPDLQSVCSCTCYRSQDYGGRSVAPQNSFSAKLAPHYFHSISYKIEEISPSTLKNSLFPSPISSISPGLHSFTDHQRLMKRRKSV
KCNK3 inh – human KCNK3 channel inhibitors, primary screen, CHO cells, FluxOR thallium flux, B-score; Potassium channel subfamily K member 3 (Homo sapiens), O14649; FluxOR fluorescence; hits give low values; B-score at 10 µM; actives 0.84% (n = 340,000); AID 602410, 2012;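 active = B-score under library mean minus 4 SD, starting fluorescence ratio at most library mean plus 5 SD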;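 also: more negative B-score means stronger inhibition of thallium flux through KCNK3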
KCNK9 block conf – KCNK9 potassium channel inhibitors, confirmation, HEK293 cells, thallium flux, duplicate; shares compounds with KCNK9 block; FluxOR thallium flux fluorescence; inhibition, % at 10 µM; actives 43% (n = 4,900);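 active = thallium signal inhibited by more than 5 SD of the compound-free buffer control wells, on both duplicate plates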;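 also: 0% = assay buffer control wells without compound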
Kir21 sel – mouse Kir2.1 channel inhibition, confirmation, selectivity assay for KCNK9 modulator project, cell-based, HEK293, thallium flux; inhibition, % at 10 µM; actives 4% (n = 4,900); Kir2.1 cells, FluxOR thallium flux fluorescence; shares compounds with KCNK9 block;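 active = thallium signal drop more than 5 SD beyond the mean of the no-compound control wells, seen in both duplicate plates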;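 also: signal is fluorescence rise after thallium addition divided by baseline fluorescence; plate controls were assay buffer only for no effect and full block by chlorpromazine control for full effect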
KCNK9 uninduced – thallium flux in non-induced HEK293 cells, confirmation, counter-screen for KCNK9 inhibitor project, cell-based, second counter screen, non-induced KCNK9-HEK293. shares compounds with KCNK9 block. FluxOR thallium flux. inhibition, % at 10 µM. actives 40% (n = 4,900). AID 492997, 2010;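 active = thallium signal drop beyond 5 SD of the untreated control mean, on both duplicate plates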;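 also: plate controls were buffer only IC0 wells for no effect and SID17386958 at its maximal inhibitory level for full effect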
KCNK3 confirm – retest of human KCNK3 channel inhibitors, confirmation, CHO cells, FluxOR thallium flux, triplicate; actives 99% (n = 2,400); ratio percent of control, % at 10 µM; FluxOR fluorescence; 0% buffer, 100% carvedilol maximal block; shares compounds with KCNK3 inh;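 active = ratio percent of control, averaged over triplicates, above buffer control mean plus 5 SD, cut at about 64% in these data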;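 also: ratio is the fluorescence rise from min to max over baseline after thallium stimulus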
KCNK3 uninduced – thallium flux inhibition in non-induced cells, primary screen, counter-screen for KCNK3 inhibitor project, cell-based, non-induced KCNK3 line, FluxOR thallium, triplicate | shares compounds with KCNK3 inh | non-induced KCNK3 parental cells; hits give low values | thallium flux ratio (lower = more inhibition) at 10 µM | actives 40% (n = 2,400) | AID 651747, 2012;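 active = thallium flux ratio, averaged over three wells, more than 5 SD below the buffer control mean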;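 also: host cells are CHO cells without KCNK3 induction; ratio is peak minus trough fluorescence over baseline then normalized to buffer controls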
* marks the source's active call; other numbers are inactive results; i = inactive; · = no result given.

SMILES	KCNQ1 pot	hERG protect	Cl transport mod	KCNQ1 inh	KCNK9 block	KCNK3 inh	KCNK3 confirm	KCNK3 uninduced	others
CCN(CC)S(=O)(=O)c1cccc(N=Nc2c(O)n(CC)c(=S)n(CC)c2=O)c1	i	-20.4	-0.0301	i	-6.76*	-11.5*	117.3*	i
CC(C)n1c(=O)c(C=Nc2cccc([N+](=O)[O-])c2)c(O)n(CCc2ccccc2)c1=O	i	-6.6	0.454	i	i	i	·	·	KCNK9 block conf=i;Kir21 sel=i;KCNK9 uninduced=i
O=C(NCc1ccccc1)c1cccn(Cc2ccccc2)c1=O	i	-12.3	·	i	i	-9.78*	108.0*	i
CCN(CC)C(=O)c1ccc(NC(=O)Nc2ccccc2F)cc1	i	-9.1	0.96	i	i	-9.14*	84.7*	0.157*
CSc1ccc(CN2CCN(c3ccccc3C)CC2)cc1	i	-9.8	·	i	i	i	·	·	KCNK9 block conf=i;Kir21 sel=i;KCNK9 uninduced=i
Cc1ncc(CNC(=O)N(CCCl)N=O)c(N)n1	·	·	·	·	·	i	·	·
O=C(c1cccc(Cl)c1)C1CCCN(Cc2ccon2)C1 (configuration not stated)	i	-6.5	·	i	i	i	·	·
Ic1ccccc1CN[C@@H]1C2CCN(CC2)[C@@H]1C(c1ccccc1)c1ccccc1	·	·	·	·	·	i	·	·
COC(=O)C1=C(c2ccc(OC(F)(F)F)cc2)C[C@@H]2CC[C@H]1N2C(=O)N1CCCC1	·	·	·	·	·	i	·	·
CCC1([N+](=O)[O-])COP(N)(=O)OC1 (configuration not stated)	·	·	·	·	·	i	·	·
CCCCn1c(=O)c(C(=O)Nc2ccccn2)c(O)c2ccccc21	i	-4.2	·	7*	i	-8.72*	104.0*	0.142*
COc1ccccc1CN1CCN(C(=O)COc2cccc(C)c2)CC1	i	-5.9	·	i	i	i	·	·
Cc1ccc(CN2CCSc3ccc(C(=O)N4CCC5(CC4)OCCO5)cc32)cc1	i	-9.8	·	i	i	i	·	·
COC12CCC3(CC1C(C)(O)C(C)(C)C)[C@H]1Cc4ccc(O)c5c4[C@@]3(CCN1CC1CC1)C2O5 (some centres not stated)	·	·	·	·	·	i	·	·
CSc1ncc(CN2CCCC(C(=O)c3cccc(Cl)c3)C2)cn1 (configuration not stated)	i	-1.8	0.89	i	i	i	·	·	KCNK9 block conf=i;Kir21 sel=i;KCNK9 uninduced=i
CC(C)CCNC(=O)c1cc(C(=O)c2cc(Br)ccc2O)cn(CCC(C)C)c1=O	i	-8.5	0.231	i	i	-11.4*	102.7*	i
C#C[C@]1(O)CCC2C3C(=O)C=C4C(Cl)=CCC[C@]4(C)C3CC[C@@]21C (some centres not stated)	·	·	·	·	·	i	·	·
O=[N+]([O-])c1[nH]cnc1Br	·	·	·	·	·	i	·	·
COc1ccc(N=Cc2c(O)n(Cc3ccccc3)c(=S)[nH]c2=O)c(OC)c1	i	-14.8	0.477	6*	i	-8.73*	151.3*	i
Cc1ccc(CN2CCCN(Cc3ccccc3C)S2(=O)=O)cc1	i	3.7	·	i	-6.82*	-10.3*	121.3*	i
COc1ccc(C2=NCC(=O)N(CC(=O)NCc3ccco3)c3sc4c(c32)CCCC4)cc1	i	-5.8	0.295	i	i	-8.88*	104.3*	i
O=C(COc1ccccc1Cl)N1CCCC(N2CCN(c3ccc(F)cc3)CC2)C1 (configuration not stated)	i	-15.3	·	i	i	i	·	·	KCNK9 block conf=i;Kir21 sel=i;KCNK9 uninduced=i
CC(C)CCNC(=O)c1cc(C(=O)c2cc(F)ccc2O)cn(CCC(C)C)c1=O	i	-5.5	0.117	i	i	i	·	·
CCCCCCn1c(=O)c(C(=O)Nc2c(C)n(C)n(-c3ccccc3)c2=O)c(O)c2ccccc21	i	-18.2	-2.34	i	i	i	·	·	KCNK9 block conf=i;Kir21 sel=i;KCNK9 uninduced=i
O=C(Nc1ccccc1)c1c(O)c2c(n(Cc3ccco3)c1=O)CCCC2	i	-0.9	-0.636	i	i	i	·	·
Clc1ccc(C(Cn2ccnc2)OCc2csc3c(Cl)cccc23)c(Cl)c1 (configuration not stated)	·	·	·	·	·	-11.6*	105.3*	0.156*
Clc1ccc(CCC(Cn2ccnc2)Sc2c(Cl)cccc2Cl)cc1 (configuration not stated)	·	·	·	·	·	-14.4*	119.7*	0.153*
O=C(O)c1ccc2c(c1)C1C(Cl)C(Sc3ccccc3[N+](=O)[O-])CC1C(c1cccc([N+](=O)[O-])c1)N2 (configuration not stated)	·	·	0.00247	·	·	i	·	·
Cc1ccc(Oc2cc(NN3CCCCC3)c([N+](=O)[O-])cc2[N+](=O)[O-])c([N+](=O)[O-])c1	i	-14.8	·	i	i	i	·	·

Screens: PubChem BioAssay, several laboratories
